pEC50, pIC50, pKi: −log10 of the molar value. Calls of active or inactive are those of the source. No cut-off for these calls is given here.
Experiments:
[1] = molecular target: T1, Protein-arginine deiminase type-2 (Homo sapiens, UniProt Q9Y2J8); settings: at 0.1 to 2.5 µM
U2OS [2] = test: Cytotoxicity against human U2OS cells after 3 days by XTT-PMS assay; settings: 72 h
[3] = tested on: Protein-arginine deiminase type-4 (Homo sapiens), Q9UM07 [C645A]; test: Binding affinity to PAD4 C645A mutant (unknown origin) assessed as mass shift of enzyme at 1:10 enzyme to compound ratio preincubated for 1 hr followed by overnight dialysis in double distilled water by MALDI mass spectrometric analysis in presence of catalase
Protein-arginine deiminase type-4 (Homo sapiens), Q9UM07 [C645A], sequence (Q9UM07 whole entry C645A): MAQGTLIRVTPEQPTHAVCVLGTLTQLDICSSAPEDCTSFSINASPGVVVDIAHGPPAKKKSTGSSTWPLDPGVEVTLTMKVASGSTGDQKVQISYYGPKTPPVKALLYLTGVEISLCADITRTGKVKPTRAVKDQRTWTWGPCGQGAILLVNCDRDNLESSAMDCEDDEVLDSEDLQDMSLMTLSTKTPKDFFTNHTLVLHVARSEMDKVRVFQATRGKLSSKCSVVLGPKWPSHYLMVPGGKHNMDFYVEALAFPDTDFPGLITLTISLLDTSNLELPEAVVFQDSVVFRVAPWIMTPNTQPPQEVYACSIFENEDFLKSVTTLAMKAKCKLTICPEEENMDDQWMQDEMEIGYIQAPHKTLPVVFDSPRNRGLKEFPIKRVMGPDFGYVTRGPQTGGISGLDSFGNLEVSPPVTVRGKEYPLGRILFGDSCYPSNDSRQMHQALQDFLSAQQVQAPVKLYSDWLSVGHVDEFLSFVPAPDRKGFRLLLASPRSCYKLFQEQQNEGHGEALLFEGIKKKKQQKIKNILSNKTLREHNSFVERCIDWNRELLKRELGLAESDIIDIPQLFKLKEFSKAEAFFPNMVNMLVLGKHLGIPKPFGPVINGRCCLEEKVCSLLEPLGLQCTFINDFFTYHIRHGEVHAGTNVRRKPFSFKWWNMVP

[4] = tested on: Protein-arginine deiminase type-4 (Homo sapiens), Q9UM07 [C645A]; test: Binding affinity to PAD4 C645A mutant (unknown origin) assessed as mass shift of enzyme at 1:10 enzyme to compound ratio preincubated for 1 hr followed by overnight dialysis in double distilled water by MALDI mass spectrometric analysis in presence of superoxide dismutase
[5] = molecular target: T2, Protein-arginine deiminase type-4 (Homo sapiens, UniProt Q9UM07); settings: 0.5 uM
T2 sequence (Q9UM07 whole entry): as the sequence (Q9UM07 whole entry C645A) above, with A645C counted along it

U2OS [6] = test: Cytotoxicity against human U2OS cells assessed as cell viability at 10 uM after 3 days by XTT-PMS assay relative to control; assay type: functional; settings: for viability at 10 µM: 72 h, read-out: Activity
Summary of the method: (§1)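 U2OS or NIH 3T3 cells (2.5 × 10^4 cells/mL) plated in 48-well format (n=4) and dosed with 10 µM compound for 3 days. XTT-PMS activated reagent then added for 4 h of colour development; formazan absorbance read at 475 nm.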

[7] = molecular target: T3, Protein-arginine deiminase type-1 (Homo sapiens, UniProt Q9ULC6); test: Inhibition of recombinant wild-type PAD1 (unknown origin) using N-alpha-Benzoyl-L-arginine amide as substrate preincubated for 15 mins followed by substrate addition measured after 15 mins by COLDER assay
T3 sequence (Q9ULC6 whole entry): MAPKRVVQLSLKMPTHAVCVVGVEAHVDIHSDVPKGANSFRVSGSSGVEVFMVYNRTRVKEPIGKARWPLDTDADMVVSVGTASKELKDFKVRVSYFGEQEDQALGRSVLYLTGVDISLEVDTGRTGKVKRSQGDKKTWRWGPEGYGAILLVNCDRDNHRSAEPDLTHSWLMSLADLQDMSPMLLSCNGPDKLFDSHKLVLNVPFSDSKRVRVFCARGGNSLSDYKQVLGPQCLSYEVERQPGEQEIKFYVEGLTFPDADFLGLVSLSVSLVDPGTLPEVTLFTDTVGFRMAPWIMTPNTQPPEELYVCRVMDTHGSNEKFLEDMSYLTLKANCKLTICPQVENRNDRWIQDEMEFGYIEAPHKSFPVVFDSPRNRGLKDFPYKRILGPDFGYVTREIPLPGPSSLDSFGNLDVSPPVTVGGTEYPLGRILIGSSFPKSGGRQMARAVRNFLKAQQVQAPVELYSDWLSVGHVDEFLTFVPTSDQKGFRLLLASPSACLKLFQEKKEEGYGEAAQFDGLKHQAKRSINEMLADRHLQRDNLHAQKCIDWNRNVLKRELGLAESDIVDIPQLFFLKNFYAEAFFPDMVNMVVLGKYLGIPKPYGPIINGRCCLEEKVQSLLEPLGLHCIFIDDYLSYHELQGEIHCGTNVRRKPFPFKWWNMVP

NIH3T3 [8] = test: Cytotoxicity against mouse NIH/3T3 cells assessed as cell viability at 10 uM after 3 days by XTT-PMS assay relative to control; assay type: cell-based; settings: nih3t3, 72 h
Summary of the method: as §1

[9] = molecular target: T1, Protein-arginine deiminase type-2; test: Inhibition of recombinant wild-type PAD2 (unknown origin) using N-alpha-Benzoyl-L-arginine ethyl ester as substrate preincubated for 15 mins followed by substrate addition measured after 15 mins by COLDER assay
[10] = molecular target: T2, Protein-arginine deiminase type-4; test: Inhibition of recombinant wild-type PAD4 (unknown origin) using N-alpha-Benzoyl-L-arginine ethyl ester as substrate preincubated for 10 mins followed by substrate addition measured after 15 mins by COLDER assay
[11] = molecular target: T1, Protein-arginine deiminase type-2; test: Inhibition of recombinant wild-type PAD2 (unknown origin) using N-alpha-Benzoyl-L-arginine ethyl ester as substrate preincubated for 10 mins followed by substrate addition measured after 15 mins by COLDER assay
[12] = molecular target: T2, Protein-arginine deiminase type-4; test: Competitive inhibition of recombinant wild-type PAD4 (unknown origin) at 1 to 50 uM by fluorescence polarization-ABPP assay in presence of RFA; settings: in the assay text read “gel-based competitive ABPP assay” for “fluorescence polarization-ABPP assay”
Summary of the method: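 Wild-type PAD4 (2 µM final) labelled with RFA (10 µM final) plus 10 mM calcium in the presence of competitor (0–50 µM final). Quenched with SDS loading buffer, boiled 20 min, run on 12% SDS-PAGE; in-gel fluorescence imaged and quantified.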

[13] = tested on: Protein-arginine deiminase type-4 (Homo sapiens), Q9UM07 [C645A]; test: Binding affinity to PAD4 C645A mutant (unknown origin) assessed as mass shift of enzyme at 1:10 enzyme to compound ratio preincubated for 1 hr followed by overnight dialysis in double distilled water by MALDI mass spectrometric analysis
[14] = tested on: Protein-arginine deiminase type-2 (Homo sapiens), Q9Y2J8 [C647A]; test: Binding affinity to PAD2 C647A mutant (unknown origin) assessed as mass shift of enzyme at 1:10 enzyme to compound ratio preincubated for 1 hr followed by overnight dialysis in double distilled water by MALDI mass spectrometric analysis
Protein-arginine deiminase type-2 (Homo sapiens), Q9Y2J8 [C647A], sequence (Q9Y2J8 whole entry C647A): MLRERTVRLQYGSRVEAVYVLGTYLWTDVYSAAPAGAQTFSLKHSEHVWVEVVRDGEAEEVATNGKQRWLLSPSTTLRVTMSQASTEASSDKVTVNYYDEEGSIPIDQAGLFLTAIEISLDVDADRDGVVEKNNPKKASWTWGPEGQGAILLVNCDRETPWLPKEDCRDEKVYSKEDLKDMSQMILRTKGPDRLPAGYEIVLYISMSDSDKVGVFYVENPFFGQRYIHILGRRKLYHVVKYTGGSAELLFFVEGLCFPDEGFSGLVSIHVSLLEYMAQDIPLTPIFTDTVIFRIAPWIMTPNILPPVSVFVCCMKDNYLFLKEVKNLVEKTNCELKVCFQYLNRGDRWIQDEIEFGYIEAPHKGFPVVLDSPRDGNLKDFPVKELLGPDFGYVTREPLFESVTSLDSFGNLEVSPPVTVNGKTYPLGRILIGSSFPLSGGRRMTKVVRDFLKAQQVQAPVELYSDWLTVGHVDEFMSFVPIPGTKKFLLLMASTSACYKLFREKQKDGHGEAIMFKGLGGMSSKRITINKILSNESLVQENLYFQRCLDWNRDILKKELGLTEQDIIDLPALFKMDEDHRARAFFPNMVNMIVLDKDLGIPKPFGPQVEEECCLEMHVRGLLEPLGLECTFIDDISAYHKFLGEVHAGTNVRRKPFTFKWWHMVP

[15] = molecular target: T2, Protein-arginine deiminase type-4; test: Binding affinity to recombinant wild-type PAD4 (unknown origin) assessed as mass shift of enzyme at 1:10 enzyme to compound ratio preincubated for 1 hr followed by overnight dialysis in double distilled water by MALDI mass spectrometric analysis in presence of catalase
[16] = molecular target: T1, Protein-arginine deiminase type-2
[17] = molecular target: T2, Protein-arginine deiminase type-4; test: Binding affinity to recombinant wild-type PAD4 (unknown origin) assessed as mass shift of enzyme at 1:10 enzyme to compound ratio preincubated for 1 hr followed by overnight dialysis in double distilled water by MALDI mass spectrometric analysis
[18] = molecular target: T2, Protein-arginine deiminase type-4
[19] = molecular target: T1, Protein-arginine deiminase type-2; test: Binding affinity to recombinant wild-type PAD2 (unknown origin) assessed as mass shift of enzyme at 1:10 enzyme to compound ratio preincubated for 1 hr followed by overnight dialysis in double distilled water by MALDI mass spectrometric analysis
[20] = molecular target: T4, Protein-arginine deiminase type-3 (Homo sapiens, UniProt Q9ULW8); test: Inhibition of recombinant wild-type PAD3 (unknown origin) using N-alpha-Benzoyl-L-arginine amide as substrate preincubated for 15 mins followed by substrate addition measured after 15 mins by COLDER assay
T4 sequence (Q9ULW8 whole entry): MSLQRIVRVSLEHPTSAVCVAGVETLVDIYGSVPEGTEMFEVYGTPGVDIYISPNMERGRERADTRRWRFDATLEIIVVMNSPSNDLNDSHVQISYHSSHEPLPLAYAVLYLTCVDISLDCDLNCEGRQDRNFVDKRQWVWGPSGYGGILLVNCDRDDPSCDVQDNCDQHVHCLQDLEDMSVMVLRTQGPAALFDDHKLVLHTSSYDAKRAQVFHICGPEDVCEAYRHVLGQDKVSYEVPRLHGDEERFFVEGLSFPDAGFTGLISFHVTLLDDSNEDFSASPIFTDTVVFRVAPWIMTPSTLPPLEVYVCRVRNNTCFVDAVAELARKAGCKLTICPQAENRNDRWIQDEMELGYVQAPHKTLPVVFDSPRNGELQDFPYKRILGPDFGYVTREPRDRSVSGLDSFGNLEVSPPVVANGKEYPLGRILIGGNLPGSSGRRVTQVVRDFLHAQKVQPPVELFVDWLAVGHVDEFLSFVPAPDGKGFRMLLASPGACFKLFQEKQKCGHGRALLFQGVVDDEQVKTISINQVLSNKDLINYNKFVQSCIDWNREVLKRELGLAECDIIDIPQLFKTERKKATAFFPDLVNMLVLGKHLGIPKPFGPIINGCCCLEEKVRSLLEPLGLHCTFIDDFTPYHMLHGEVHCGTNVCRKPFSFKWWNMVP

NIH3T3 [21] = test: Cytotoxicity against mouse NIH/3T3 cells after 3 days by XTT-PMS assay; settings: NIH3T3, 72 h
[22] = molecular target: T2, Protein-arginine deiminase type-4; test: Inhibition of recombinant wild-type PAD4 (unknown origin) using N-alpha-Benzoyl-L-arginine ethyl ester as substrate preincubated for 15 mins followed by substrate addition measured after 15 mins by COLDER assay
[23] = molecular target: T2, Protein-arginine deiminase type-4; test: Binding affinity to recombinant wild-type PAD4 (unknown origin) assessed as mass shift of enzyme at 1:10 enzyme to compound ratio preincubated for 1 hr followed by overnight dialysis in double distilled water by MALDI mass spectrometric analysis in presence of superoxide dismutase
[24] = molecular target: T2, Protein-arginine deiminase type-4; test: Irreversible inhibition of recombinant wild-type PAD4 (unknown origin) using N-alpha-Benzoyl-L-arginine ethyl ester as substrate assessed as residual activity at 170-fold excess of compound after 1 hr by dialysis method
Summary of the method: (§2)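 Wild-type PAD2 or PAD4 (0.6 µM final) incubated 1 h with compound (170-fold excess) or no compound in Reaction Buffer, then dialysed 20 h against Long-Term Storage Buffer (Tris-HCl pH 7.6, 1 mM EDTA, 500 mM NaCl, 2 mM DTT, 10% glycerol). Residual activity measured with 10 mM BAEE, quenched in liquid N2, and expressed relative to separately dialysed untreated enzyme (100%).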

[25] = molecular target: T5, Protein-arginine deiminase type-3 (Homo sapiens) (UniProt Q9ULW8); test: Irreversible inhibition of recombinant wild-type PAD3 (unknown origin) using N-alpha-Benzoyl-L-arginine amide as substrate assessed as residual activity at 170-fold excess of compound after 1 hr by dialysis method
T5 sequence (whole entry): T4 sequence (Q9ULW8 whole entry)

[26] = molecular target: T1, Protein-arginine deiminase type-2; test: Irreversible inhibition of recombinant wild-type PAD2 (unknown origin) using N-alpha-Benzoyl-L-arginine ethyl ester as substrate assessed as residual activity at 170-fold excess of compound after 1 hr by dialysis method
Summary of the method: as §2

[27] = molecular target: T6, Protein-arginine deiminase type-1 (Homo sapiens) (UniProt Q9ULC6); test: Irreversible inhibition of recombinant wild-type PAD1 (unknown origin) using N-alpha-Benzoyl-L-arginine amide as substrate assessed as residual activity at 170-fold excess of compound after 1 hr by dialysis method
T6 sequence (whole entry): T3 sequence (Q9ULC6 whole entry)

T1 sequence (Q9Y2J8 whole entry): as the sequence (Q9Y2J8 whole entry C647A) above, with A647C counted along it

| inhibition [1] | Activity [3] | Activity [4] | pIC50 [7] | pIC50 [9] | inhibition [12] | Activity [13] | Activity [14] | Activity [15] | Activity [17] | Activity [19] | pIC50 [20] | pIC50 [22] | Activity [23] | Structure (SMILES) | pEC50 (U2OS [2]) | viability at 10 µM (U2OS [6]) [%] | Activity (NIH3T3 [8]) | pEC50 (NIH3T3 [21]) | Activity (U2OS [6]) | other results |
| --- | --- | --- | --- | --- | --- | --- | --- | --- | --- | --- | --- | --- | --- | --- | --- | --- | --- | --- | --- | --- |
| Active | Active | Active | 6.02 | 6.49 | Active | Active | Active | Active | Active | Active | 6.89 | 6.19 | Active | NC1=CC(=O)c2ccc(-c3ccccn3)nc2C1=O | 6.40 | ≤ 30 | <= 30% | 6.22 | – | inhibition [5]: Active; pKi [10]: 4.70; pKi [11]: 5.09; Kinact [16]: 0.07 min⁻¹; Kinact [18]: 0.12 min⁻¹ |
| Active | Active | Active | 7.15 | 6.70 | Active | Active | Active | Active | Active | Active | 6.15 | – | Active | NC1=CC(=O)c2ccc(-c3cccc(C(=O)O)n3)nc2C1=O | 4.23 | – | Active | 4.21 | Active | Activity [24]: inactive; Activity [25]: inactive; Activity [26]: inactive; Activity [27]: inactive |
| – | – | – | 6.02 | 6.13 | – | – | – | – | – | – | 6.77 | 6.00 | – | NC1=CC(=O)c2cccnc2C1=O | 6.10 | ≤ 30 | <= 30% | 5.96 | – | – |
| – | – | – | 5.34 | 5.20 | – | – | – | – | – | – | 5.36 | 5.48 | – | COC1=C(Br)C(=O)c2ncccc2C1=O | – | – | Active | – | Active | – |
| – | – | – | – | – | – | – | – | – | – | – | – | – | – | NC1=C(Br)C(=O)c2cccnc2C1=O | – | ≤ 30 | <= 30% | – | – | – |

| Structure (SMILES) | inhibition [1] | Activity [3] | Activity [4] | pIC50 [7] | pIC50 [9] | inhibition [12] | Activity [13] | Activity [14] | Activity [15] | Activity [17] | Activity [19] | pIC50 [20] | pIC50 [22] | Activity [23] | pEC50 (U2OS [2]) | viability at 10 µM (U2OS [6]) [%] | Activity (NIH3T3 [8]) | pEC50 (NIH3T3 [21]) | Activity (U2OS [6]) | other results |
| --- | --- | --- | --- | --- | --- | --- | --- | --- | --- | --- | --- | --- | --- | --- | --- | --- | --- | --- | --- | --- |
| COC1=C(N)C(=O)c2nc(-c3nc(C(=O)O)c(C)c(-c4ccc(OC)c(OC)c4O)c3N)ccc2C1=O [STREPTONIGRIN] | Active | Active | Active | 4.32 | 4.58 | Active | Active | Active | Active | Active | Active | 6.37 | – | Active | – | – | – | – | – | – |

— ChEMBL document CHEMBL3112427, “Insights into the mechanism of streptonigrin-induced protein arginine deiminase inactivation” (Bioorg Med Chem, 2014)
